Assay results: ChEMBL document CHEMBL4627265, “Optimization of 8-oxoadenines with toll-like-receptor 7 and 8 activity” (Bioorg Med Chem Lett, 2020)
Activity calls are given as the source filed them. The calls are words filed in the database; no cut-off is given here.

Experiments:
Type in all cases: cell-based
[1] = molecular target: T1, Toll-like receptor 9 (Homo sapiens) (UniProt Q9NR96); experiment: Agonist activity at human TLR9 expressed in HEK293 cells by SEAP reporter gene assay
T1 sequence (whole entry): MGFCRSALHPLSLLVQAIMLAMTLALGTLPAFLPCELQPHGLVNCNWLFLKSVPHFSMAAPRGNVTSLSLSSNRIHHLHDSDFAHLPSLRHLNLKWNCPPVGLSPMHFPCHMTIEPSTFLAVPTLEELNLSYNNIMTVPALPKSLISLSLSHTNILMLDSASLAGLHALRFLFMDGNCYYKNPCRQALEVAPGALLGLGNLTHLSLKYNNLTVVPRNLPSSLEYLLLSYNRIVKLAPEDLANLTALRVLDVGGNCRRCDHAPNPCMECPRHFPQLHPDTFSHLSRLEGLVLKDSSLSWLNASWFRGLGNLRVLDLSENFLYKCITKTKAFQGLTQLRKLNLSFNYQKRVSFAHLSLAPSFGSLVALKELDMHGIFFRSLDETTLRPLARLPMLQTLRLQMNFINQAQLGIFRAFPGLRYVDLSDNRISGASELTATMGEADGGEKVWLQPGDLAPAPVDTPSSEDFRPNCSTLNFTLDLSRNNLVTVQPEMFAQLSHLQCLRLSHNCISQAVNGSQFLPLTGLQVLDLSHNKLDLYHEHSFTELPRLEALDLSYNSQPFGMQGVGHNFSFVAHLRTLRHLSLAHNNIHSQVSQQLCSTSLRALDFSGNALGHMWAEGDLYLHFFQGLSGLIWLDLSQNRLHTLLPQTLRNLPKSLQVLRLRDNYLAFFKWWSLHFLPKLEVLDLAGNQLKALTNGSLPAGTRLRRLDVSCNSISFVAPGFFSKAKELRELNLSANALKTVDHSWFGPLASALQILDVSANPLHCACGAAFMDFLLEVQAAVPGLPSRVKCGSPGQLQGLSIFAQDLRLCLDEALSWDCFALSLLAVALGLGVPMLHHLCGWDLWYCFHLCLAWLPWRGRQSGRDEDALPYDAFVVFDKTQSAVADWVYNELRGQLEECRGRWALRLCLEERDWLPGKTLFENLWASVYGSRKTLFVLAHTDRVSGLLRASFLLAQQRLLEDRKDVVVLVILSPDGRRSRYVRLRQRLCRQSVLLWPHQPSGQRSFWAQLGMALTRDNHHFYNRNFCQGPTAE

[2] = molecular target: T2, Toll-like receptor 7 (Homo sapiens) (UniProt Q9NYK1); experiment: Agonist activity at TLR7 in human PBMC assessed as IFNalpha stimulation at 10 uM
T2 sequence (whole entry): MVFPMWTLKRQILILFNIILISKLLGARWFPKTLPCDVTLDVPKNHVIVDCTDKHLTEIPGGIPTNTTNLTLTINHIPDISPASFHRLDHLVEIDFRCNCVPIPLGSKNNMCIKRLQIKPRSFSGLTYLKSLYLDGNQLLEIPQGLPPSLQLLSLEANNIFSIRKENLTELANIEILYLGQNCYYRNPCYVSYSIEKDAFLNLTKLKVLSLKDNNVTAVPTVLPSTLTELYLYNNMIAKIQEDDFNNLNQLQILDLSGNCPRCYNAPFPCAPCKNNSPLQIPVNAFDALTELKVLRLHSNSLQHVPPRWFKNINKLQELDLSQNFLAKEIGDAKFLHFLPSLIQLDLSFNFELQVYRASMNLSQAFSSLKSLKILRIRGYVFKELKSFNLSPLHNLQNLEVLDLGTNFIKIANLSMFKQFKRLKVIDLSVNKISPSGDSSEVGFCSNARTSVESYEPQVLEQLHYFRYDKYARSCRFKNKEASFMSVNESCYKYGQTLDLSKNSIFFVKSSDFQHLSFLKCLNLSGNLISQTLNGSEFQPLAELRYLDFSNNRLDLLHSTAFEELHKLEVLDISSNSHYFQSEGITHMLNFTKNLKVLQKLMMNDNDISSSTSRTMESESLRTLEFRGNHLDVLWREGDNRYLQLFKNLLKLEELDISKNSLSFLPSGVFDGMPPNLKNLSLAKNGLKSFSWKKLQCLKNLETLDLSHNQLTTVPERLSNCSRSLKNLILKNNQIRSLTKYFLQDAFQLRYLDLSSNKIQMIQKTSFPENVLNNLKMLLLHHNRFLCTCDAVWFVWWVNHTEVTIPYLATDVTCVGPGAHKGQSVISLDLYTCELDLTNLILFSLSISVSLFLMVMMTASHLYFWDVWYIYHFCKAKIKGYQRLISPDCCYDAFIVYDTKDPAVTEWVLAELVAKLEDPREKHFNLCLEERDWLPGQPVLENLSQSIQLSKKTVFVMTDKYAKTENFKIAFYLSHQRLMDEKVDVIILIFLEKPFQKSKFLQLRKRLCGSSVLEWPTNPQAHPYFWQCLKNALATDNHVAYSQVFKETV
How it was run: (§1)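 IFNα secretion by hPBMCs across a μM dose range; MEC = lowest dose tested inducing cytokine, PC = dose giving highest level, PL = peak level at 10 μM. Data representative of one of three independent donors.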

[3] = molecular target: T2, Toll-like receptor 7 (Homo sapiens); experiment: Agonist activity at TLR7 in human PBMC assessed as induction of plasmacytoid dendritic cell maturation by measuring increase in CD86 level at 0.1 uM after 6 hrs by flow cytometry relative to control
How it was run: (§2)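 hPBMCs stimulated 6 h at a single 0.1 μM dose; HLA-DR, MHC-I, CD80 and CD86 on mDCs and pDCs measured by flow cytometry, expressed as fold change versus unstimulated cells. Mean ± SD of three independent experiments in three different donors.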

[4] = molecular target: T2, Toll-like receptor 7 (Homo sapiens); experiment: Agonist activity at TLR7 in human PBMC assessed as induction of plasmacytoid dendritic cell maturation by measuring increase in MHC-1 level at 0.1 uM after 6 hrs by flow cytometry relative to control; how it was run: as §2
[5] = molecular target: T2, Toll-like receptor 7 (Homo sapiens); experiment: Agonist activity at TLR7 in human PBMC assessed as induction of plasmacytoid dendritic cell maturation by measuring increase in HLA-DR level at 0.1 uM after 6 hrs by flow cytometry relative to control; how it was run: as §2
[6] = molecular target: T3, Toll-like receptor 7 (Homo sapiens, UniProt Q9NYK1); experiment: Agonist activity at human TLR7 expressed in HEK293 cells assessed as induction of NFKappaB activity after 24 hrs by SEAP reporter gene assay
T3 sequence (Q9NYK1 whole entry): T2 sequence (whole entry)
How it was run: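 HEK293 cells stably transfected with hTLR7 or hTLR8 plus an NFκB-driven SEAP reporter, treated 24 h with compound over a μM range; SEAP secretion read out. EC50 as mean ± SD of three (TLR7) or four (TLR8) independent experiments.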

[7] = molecular target: Toll-like receptor 3 (Homo sapiens) (UniProt O15455); experiment: Agonist activity at human TLR3 expressed in HEK293 cells by SEAP reporter gene assay
Chain of Toll-like receptor 3 (Homo sapiens) (O15455 whole entry): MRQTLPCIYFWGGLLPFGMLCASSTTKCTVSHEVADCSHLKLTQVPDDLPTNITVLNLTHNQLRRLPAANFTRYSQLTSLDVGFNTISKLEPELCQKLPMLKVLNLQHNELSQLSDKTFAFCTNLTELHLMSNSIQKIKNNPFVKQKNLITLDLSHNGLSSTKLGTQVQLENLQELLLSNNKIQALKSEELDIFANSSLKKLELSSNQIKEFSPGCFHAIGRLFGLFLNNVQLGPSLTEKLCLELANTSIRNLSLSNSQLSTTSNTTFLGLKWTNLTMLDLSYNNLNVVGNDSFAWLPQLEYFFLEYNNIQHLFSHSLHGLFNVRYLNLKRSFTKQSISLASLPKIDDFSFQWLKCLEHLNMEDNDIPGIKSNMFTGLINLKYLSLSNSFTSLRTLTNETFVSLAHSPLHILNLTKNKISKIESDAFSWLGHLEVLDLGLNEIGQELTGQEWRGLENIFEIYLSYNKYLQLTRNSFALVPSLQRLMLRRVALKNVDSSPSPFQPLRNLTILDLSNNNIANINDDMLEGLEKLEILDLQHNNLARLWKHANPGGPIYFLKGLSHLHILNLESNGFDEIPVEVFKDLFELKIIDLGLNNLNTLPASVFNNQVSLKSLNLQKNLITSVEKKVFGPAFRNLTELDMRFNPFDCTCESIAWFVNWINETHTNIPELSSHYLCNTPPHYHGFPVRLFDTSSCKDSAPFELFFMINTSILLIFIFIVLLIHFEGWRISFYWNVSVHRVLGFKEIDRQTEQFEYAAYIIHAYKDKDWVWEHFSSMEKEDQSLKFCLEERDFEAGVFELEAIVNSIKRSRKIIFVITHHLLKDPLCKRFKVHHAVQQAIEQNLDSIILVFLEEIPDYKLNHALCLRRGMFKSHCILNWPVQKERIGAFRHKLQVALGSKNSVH

[8] = molecular target: T4, Toll-like receptor 8 (Homo sapiens) (UniProt Q9NR97); experiment: Agonist activity at TLR8 in human PBMC assessed as TNFalpha level
T4 sequence (whole entry): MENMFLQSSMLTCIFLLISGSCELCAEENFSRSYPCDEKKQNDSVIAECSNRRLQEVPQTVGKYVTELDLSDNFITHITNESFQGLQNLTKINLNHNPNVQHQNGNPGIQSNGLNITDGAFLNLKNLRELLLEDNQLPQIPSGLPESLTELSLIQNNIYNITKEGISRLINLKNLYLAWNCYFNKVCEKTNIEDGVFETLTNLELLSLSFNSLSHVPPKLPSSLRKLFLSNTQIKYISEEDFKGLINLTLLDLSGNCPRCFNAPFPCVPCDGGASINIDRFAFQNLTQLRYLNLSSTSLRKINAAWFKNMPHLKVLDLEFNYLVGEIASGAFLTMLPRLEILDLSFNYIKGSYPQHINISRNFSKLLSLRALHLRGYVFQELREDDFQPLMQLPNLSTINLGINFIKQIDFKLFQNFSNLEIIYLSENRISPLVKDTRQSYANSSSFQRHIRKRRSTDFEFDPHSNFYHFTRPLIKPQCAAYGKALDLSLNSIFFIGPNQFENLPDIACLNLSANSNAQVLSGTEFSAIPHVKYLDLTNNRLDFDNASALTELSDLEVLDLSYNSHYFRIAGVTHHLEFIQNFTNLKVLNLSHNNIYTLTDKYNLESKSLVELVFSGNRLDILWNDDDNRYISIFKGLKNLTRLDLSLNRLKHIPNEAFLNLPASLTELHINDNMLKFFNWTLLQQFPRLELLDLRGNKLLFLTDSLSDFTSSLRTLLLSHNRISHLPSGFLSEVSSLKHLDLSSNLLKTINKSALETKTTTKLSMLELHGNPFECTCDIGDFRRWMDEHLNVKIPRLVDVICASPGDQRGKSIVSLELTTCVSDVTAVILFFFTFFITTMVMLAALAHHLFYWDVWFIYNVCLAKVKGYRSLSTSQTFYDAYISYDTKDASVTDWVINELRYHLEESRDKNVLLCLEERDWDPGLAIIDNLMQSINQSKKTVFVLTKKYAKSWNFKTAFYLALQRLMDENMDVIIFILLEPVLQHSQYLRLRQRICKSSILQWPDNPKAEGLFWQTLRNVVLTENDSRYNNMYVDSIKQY
How it was run: (§3)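 TNFα secretion by hPBMCs across a μM dose range; MEC = lowest dose tested inducing cytokine, PC = dose giving highest level, PL = peak level at 10 μM. Data representative of one of three independent donors.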

[9] = molecular target: T4, Toll-like receptor 8 (Homo sapiens); experiment: Agonist activity at TLR8 in human PBMC assessed as TNFalpha level at 10 uM; how it was run: as §3
[10] = molecular target: TLR7 and TLR8 (Homo sapiens) (UniProt Q9NYK1+Q9NR97); experiment: Agonist activity at TLR7/TLR8 in human PBMC assessed as IFN alpha level; how it was run: as §1
[11] = molecular target: T2, Toll-like receptor 7 (Homo sapiens); experiment: Agonist activity at TLR7 in human PBMC assessed as induction of plasmacytoid dendritic cell maturation by measuring CD86 level at 0.1 uM after 6 hrs by flow cytometry; how it was run: as §2
[12] = molecular target: T4, Toll-like receptor 8 (Homo sapiens); experiment: Agonist activity at TLR8 in human PBMC assessed as induction of myeloid dendritic cell maturation by measuring HLA-DR level at 0.1 uM after 6 hrs by flow cytometry; how it was run: as §2
[13] = molecular target: T4, Toll-like receptor 8 (Homo sapiens); experiment: Agonist activity at TLR8 in human PBMC assessed as induction of myeloid dendritic cell maturation by measuring CD86 level at 0.1 uM after 6 hrs by flow cytometry; how it was run: as §2
[14] = molecular target: T2, Toll-like receptor 7 (Homo sapiens); experiment: Agonist activity at TLR7 in human PBMC assessed as induction of plasmacytoid dendritic cell maturation by measuring CD80 level at 0.1 uM after 6 hrs by flow cytometry; how it was run: as §2

Row | Structure (SMILES) | Activity [1] | Activity [2] | fold change (FC) [3] | fold change (FC) [4] | fold change (FC) [5] | EC50 [6] | Activity [7] | MEC [8] | Activity [9] | ECmax [10] | MEC [10] | Activity [11] | Activity [12] | Activity [13] | Activity [14]
1 | CCC[C@H](C)Oc1nc(N)c2[nH]c(=O)n(CC3CCNCC3)c2n1 | inactive | 5470 pg/mL | 2 | 1.2 to 2.4 | 1.2 to 2.4 | 2.68 µM | inactive |  |  |  |  |  |  |  | 
2 | COCCOc1nc(N)c2[nH]c(=O)n(Cc3ccccc3)c2n1 |  | 1440 pg/mL |  |  |  | 1.17 µM |  | 2 µM | 1660 pg/mL | 0.08 µM | 0.08 µM |  |  |  | 
3 | CCCCNc1nc(N)c2[nH]c(=O)n(CC3CCNCC3)c2n1 |  | 5980 pg/mL |  |  |  | 40 µM |  |  |  |  |  |  |  |  | 
4 | CCC[C@H](C)Oc1nc(N)c2[nH]c(=O)n(CC3CCN(CCN)CC3)c2n1 |  | 4420 pg/mL |  |  |  | 6.71 µM |  |  |  |  |  |  |  |  | 
5 | CCCCOc1nc(N)c2[nH]c(=O)n(CC3CCN(CCO)CC3)c2n1 |  | 4730 pg/mL | 1.7 to 2.3 | 1.5 to 1.7 | 1.5 to 1.7 | 23.1 µM |  | 10 µM | 2740 pg/mL | 0.4 µM | 0.4 µM | inactive | inactive | inactive | inactive
6 | CCCCOc1nc(N)c2[nH]c(=O)n(CC3CCN(CCN)CC3)c2n1 |  | 3040 pg/mL | 1.7 to 2.3 | 1.5 to 1.7 | 1.5 to 1.7 | 30 µM |  |  |  |  |  | inactive |  |  | inactive
